In data set [1] the test system is primary human epidermal melanocytes. The data set is described as follows: Melanin content assay in melanocyte cultures. Type of data set: cell-based. The following applies: for inhibition of melanin production in melanocytes: 72 h of treatment, at similar doses, mean ± SD; for reduction in melanin synthesis: 72 h.
For data set [2], the target named is T1, recombinant human tyrosinase (Homo sapiens, UniProt P14679).
T1 sequence (P14679 19-476 limits assumed): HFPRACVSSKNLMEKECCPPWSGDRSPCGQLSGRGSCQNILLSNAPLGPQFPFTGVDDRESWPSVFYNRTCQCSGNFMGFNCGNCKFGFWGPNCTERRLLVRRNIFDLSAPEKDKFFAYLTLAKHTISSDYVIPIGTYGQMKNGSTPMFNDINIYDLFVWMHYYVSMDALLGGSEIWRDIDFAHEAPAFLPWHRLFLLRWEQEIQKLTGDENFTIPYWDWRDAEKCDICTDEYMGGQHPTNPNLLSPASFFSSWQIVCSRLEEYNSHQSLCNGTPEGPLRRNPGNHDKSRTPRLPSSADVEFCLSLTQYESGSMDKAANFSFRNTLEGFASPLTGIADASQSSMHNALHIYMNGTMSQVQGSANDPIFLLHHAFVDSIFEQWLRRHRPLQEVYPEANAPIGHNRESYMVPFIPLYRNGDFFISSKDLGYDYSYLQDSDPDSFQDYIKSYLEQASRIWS
The data set is described as follows: biochemical.

The next data set has as its system primary melanocytes. The data set can be described thus: Cell viability. Type of data set: cell-based, human. The procedure, abridged:
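Neonatal foreskin primary human epidermal melanocytes at passages 4–6 were grown in Medium 254‑CF with melanocyte growth supplement at 37°C and 5% CO2. They were exposed to test compound for 72 h, starting 24 h after plating, alongside 0.1% (v/v) DMSO or medium vehicle controls. Cells were washed in Ca/Mg‑free PBS and loaded with 1 µM Calcein‑AM for 30 min at 37°C, protected from light. Fluorescence was read at ex 490/em 520 nm, with cell‑free blank wells.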

Consider four compounds from publication PMC9305876 (International Journal of Cosmetic Science, 2022).

pIC50: −log10 of the molar value.

`CCCCc1ccc(O)cc1O` [4‐BR, 4‐butylresorcinol]: the “inhibition of melanin production in melanocytes” value in data set [1] came out at 28.6 ± 3%. Further, in data set [2], the pIC50 was 4.89.

As for `CCCCCCc1ccc(O)cc1O` [4‐HR, 4‐hexylresorcinol], in data set [1] (4‐HR alone (comparator to 1 µM in combination)), the “reduction in melanin synthesis” value amounted to 7.3 ± 3%. The “inhibition of melanin production in melanocytes” value in data set [1] was determined as 35 ± 1.9%. Further, the pIC50 in data set [2] was 4.80. Also, the “maximum non‐cytotoxic dose for primary melanocytes” value with primary melanocytes is listed as 10 µM.

Take `Oc1ccc(O)cc1` [Hydroquinone, hydroquinone]: the pIC50 in data set [2] was < 3.00.

Consider `NC(=O)c1cccnc1` [niacinamide], for which the “reduction in melanin synthesis” value in data set [1] (niacinamide alone (comparator to 10 mM in combination)) is given as 7.2 ± 4.3%. In the data set on primary melanocytes, the “maximum non‐cytotoxic dose for primary melanocytes” value is 10000 µM.
